Results reported in ChEMBL document CHEMBL4613231 (Bioorg Med Chem, 2020).

Key:
WI-38 [1] = assay: (§1) Cytotoxicity against human WI38 cells assessed as reduction in cell viability after 72 hrs by MTT assay; assay type: cell-based; conditions: wi-38, 72 h
Outline: (§2)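 Cells plated at ~2000 per well, grown 24h at 37 °C in IMDM (5% CO2), then exposed to compounds at 1, 5, 20 and 100 µM for 72h. Viable cells quantified by colorimetric MTT test; CC50 taken as mean of three independent experiments.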

[2] = target: T1, Tyrosyl-DNA phosphodiesterase 1 (Homo sapiens, UniProt Q9NUW8); assay: Inhibition of TDP1 (unknown origin) using 5'-(5,6 FAM-AAC GTC AGG GTC TTC C- BHQ1)-3' as substrate measured for every 1 min by fluorescence based assay
T1 sequence (Q9NUW8 whole entry): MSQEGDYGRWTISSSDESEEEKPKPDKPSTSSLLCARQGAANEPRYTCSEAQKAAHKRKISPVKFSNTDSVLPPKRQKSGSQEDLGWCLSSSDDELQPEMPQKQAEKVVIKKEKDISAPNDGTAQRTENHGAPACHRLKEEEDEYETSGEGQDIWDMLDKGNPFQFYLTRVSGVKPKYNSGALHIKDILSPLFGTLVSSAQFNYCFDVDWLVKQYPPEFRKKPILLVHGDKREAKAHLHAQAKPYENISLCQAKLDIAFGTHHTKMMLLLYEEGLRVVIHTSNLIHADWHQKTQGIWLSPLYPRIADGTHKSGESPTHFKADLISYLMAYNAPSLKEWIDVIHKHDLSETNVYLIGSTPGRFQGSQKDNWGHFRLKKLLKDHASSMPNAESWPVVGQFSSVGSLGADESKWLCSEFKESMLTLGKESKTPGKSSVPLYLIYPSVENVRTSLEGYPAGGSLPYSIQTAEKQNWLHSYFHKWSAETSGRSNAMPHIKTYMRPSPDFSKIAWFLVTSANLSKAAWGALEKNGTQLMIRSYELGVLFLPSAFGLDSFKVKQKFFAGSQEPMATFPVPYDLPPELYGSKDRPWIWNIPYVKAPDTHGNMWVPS
Outline: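 TDP1 buffer (50 mM Tris-HCl pH 8.0, 50 mM NaCl, 7 mM β-mercaptoethanol) with FAM/BHQ1 quenched biosensor at 50 nM final and inhibitor over a concentration range. Started by adding TDP1 (1.5 nM), 26 °C, fluorescence (Ex485/Em520) read every 1 min. Linear-phase slope compared with DMSO control, IC50 taken from concentration-response curves, at least three independent experiments.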

T98G [3] = assay: Cytotoxicity against human T98G cells at 1 uM after 72 hrs in presence of topotecan by MTT assay; assay type: cell-based
WI-38 [4] = assay: Cytotoxicity against human WI38 cells at 1 uM after 72 hrs in presence of topotecan by MTT assay; assay type: cell-based; conditions: wi-38, 72 h
A549 = assay: Cytotoxicity against human A549 cells assessed as reduction in cell viability after 72 hrs by MTT assay; assay type: cell-based; conditions: a549, 72 h; outline: as §2
T98G [5] = assay: (§3) Cytotoxicity against human T98G cells assessed as reduction in cell viability after 72 hrs by MTT assay; assay type: cell-based; conditions: t98g, 72 h; outline: as §2
MCF7 = assay: (§4) Cytotoxicity against human MCF7 cells assessed as reduction in cell viability after 72 hrs by MTT assay; assay type: cell-based; conditions: mcf7, 72 h; outline: as §2
[6] = as §1; assay type: cell-based, WI-38; conditions: WI-38 cells; outline: as §2
[7] = as §3; assay type: cell-based; conditions: T98G cells; outline: as §2
[8] = as §4; assay type: cell-based; conditions: MCF7 cells; outline: as §2
[9] = target: T1, Tyrosyl-DNA phosphodiesterase 1; assay: Inhibition of TDP1 (unknown origin) using 5'-(5,6 FAM-AAC GTC AGG GTC TTC C- BHQ1)-3' as substrate measured after 20 mins by gel-based assay
Outline: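 Reaction (200 μL) in TDP1 buffer (50 mM Tris-HCl pH 8.0, 50 mM NaCl, 7 mM β-mercaptoethanol) with FAM/BHQ1 biosensor oligo at 50 nM final and inhibitor at various concentrations. Started with TDP1 at 1.5 nM final, run 20 min at room temperature, stopped with loading buffer. Products separated by denaturing PAGE, scanned and quantified, and IC50 derived.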

With `O=c1cc(-c2cc3ccccc3oc2=O)c2ccc(OCc3c(Cl)cccc3Cl)cc2o1` the Activity (WI-38 [1]) was “Non-Toxic”, the IC50 [2] was 0.099 µM and the Activity (T98G [3]) was “Toxic”. The Activity (WI-38 [4]) was “Toxic”, the Activity (A549) was “Non-Toxic” and the Activity (T98G [5]) was “Non-Toxic”. The Activity (MCF7) was “Non-Toxic”.

In the case of `COc1cccc2cc(-c3cc(=O)oc4c(C)c(OCc5ccc(Cl)cc5)ccc34)c(=O)oc12`, the CC50 at 72 h [6] is reported as 60 µM, the IC50 [2] is reported as 0.36 µM and the Activity (T98G [3]) is reported as “Toxic”. The Activity (WI-38 [4]) was “Toxic”, the CC50 at 72 h [7] was 16 µM and the CC50 at 72 h [8] was 17 µM.

`CCCc1cc(=O)oc2c(C)c(OCC(=O)NC(Cc3c[nH]c4ccc(O)cc34)C(=O)O)ccc12` (configuration not stated) gave an IC50 [2] of 5.6 µM.

`Cc1c(CC(=O)NC(Cc2ccc(Cl)cc2)C(=O)O)c(=O)oc2c(C)c3occ(-c4ccc(F)cc4)c3cc12` (configuration not stated) gave an IC50 [2] of 0.85 µM.

In the case of `O=c1cc(-c2cc3ccccc3oc2=O)c2ccc(OCc3cccc4ccccc34)cc2o1`, the IC50 [2] is reported as 0.27 µM.

In the case of `CC(C)C[C@H](N)C(=O)N1CCC(C(=O)N[C@@H](Cc2ccccc2)C(=O)NCc2ccccc2F)CC1`, the IC50 [2] is reported as over 100 µM.

In the case of `O=C(COc1cc2oc(=O)cc(-c3ccccc3)c2cc1Cl)NC[C@H]1CC[C@H](C(=O)O)CC1`, the IC50 [2] is reported as over 100 µM.

For `O=C(NCCC1=CCCCC1)c1cc2c([nH]c3ccccc32)c(-c2ccc3c(c2)OCO3)n1`, the IC50 [2] was 1.3 µM.

Work on `Cc1c(CCC(=O)N[C@@H](CSCc2ccccc2)C(=O)O)c(=O)oc2cc3oc4c(c3cc12)CCCC4` yielded an IC50 [2] of 15.4 µM.

With `Cc1c(Cc2ccccc2)c(=O)oc2cc(OCC(=O)N[C@@H](CSCc3ccccc3)C(=O)O)ccc12` the IC50 [2] was 3.5 µM.

Molecule `Cc1c(CC(=O)N[C@@H](CSCc2ccccc2)C(=O)O)c(=O)oc2c(C)c3occ(-c4ccc(F)cc4)c3cc12` has an IC50 [2] of 1.06 µM, a CC50 at 72 h [7] of 66 µM and an IC50 [9] of 1.75 µM. For the same molecule, the CC50 at 72 h [8] was 80 µM.

Molecule `O=C(NCCc1c[nH]c2ccccc12)c1cc2c([nH]c3ccccc32)c(-c2ccc3c(c2)OCO3)n1` has an IC50 [2] of 0.98 µM.

`Cc1oc2c(C)c3oc(=O)c(CC(=O)NCC(=O)O)c(C)c3cc2c1-c1ccccc1` gave an IC50 [2] of over 100 µM.

For `CC(C)OCCCNC(=O)c1cc2c([nH]c3ccccc32)c(-c2ccc3c(c2)OCO3)n1`, the IC50 [2] was 3.1 µM.

Work on `O=c1cc(-c2cc3ccccc3oc2=O)c2ccc(OCc3ccccc3Cl)cc2o1` yielded an IC50 [2] of 0.28 µM and a CC50 at 72 h [7] of 16 µM.

Work on `COc1cccc2cc(-c3cc(=O)oc4cc(OCC(C)=O)ccc34)c(=O)oc12` yielded an IC50 [2] of 7.6 µM.

In the case of `COc1ccc(-c2cc(=O)oc3cc(OCC(=O)N[C@H](C(=O)O)c4ccccc4)ccc23)cc1`, the IC50 [2] is reported as 12.9 µM.
